In ChEMBL document CHEMBL1151986, “Antineoplastic agents. 570. Isolation and structure elucidation of bacillistatins 1 and 2 from a marine Bacillus silvestris” (2009):
Converted amounts (≈) assume the structure as drawn. The source made the active and inactive calls. No cut-off for these calls is given here.

Experiments:
DU-145 = assay: Cytotoxicity against human DU145 cells after 48 hrs by sulforhodamine B assay; type: functional; conditions: DU-145, 48 h
Summary of the method: (§1)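 Cells were grown in RPMI-1640 with 5% fetal bovine serum in 96-well plates for 24 h, then exposed to serial dilutions in DMSO vehicle for 48 h. Plates were fixed with trichloroacetic acid, stained with sulforhodamine B and read for optical density. GI50 is the concentration giving a 50% reduction in net protein increase.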

KM-20L2 = assay: Cytotoxicity against human KM20L2 cells after 48 hrs by sulforhodamine B assay; type: functional; conditions: KM-20L2, 48 h; summary of the method: as §1
NCI-H460 = assay: Cytotoxicity against human NCI-H460 cells after 48 hrs by sulforhodamine B assay; type: functional; conditions: NCI-H460, 48 h; summary of the method: as §1
MCF7 = assay: Cytotoxicity against human MCF7 cells after 48 hrs by sulforhodamine B assay; type: functional; conditions: MCF7, 48 h; summary of the method: as §1
SF-268 = assay: Cytotoxicity against human SF268 cells after 48 hrs by sulforhodamine B assay; type: functional; conditions: SF-268, 48 h; summary of the method: as §1
BXPC-3 = assay: Cytotoxicity against human BxPC3 cells after 48 hrs by sulforhodamine B assay; type: functional; conditions: BXPC-3, 48 h; summary of the method: as §1
Streptococcus pyogenes [1] = assay: Antibacterial activity against Streptococcus pyogenes clinical isolate by broth microdilution assay in presence of 25% heat inactivated human serum; type: functional
Streptococcus pneumoniae [2] = assay: Antibacterial activity against Streptococcus pneumoniae by broth microdilution assay in presence of 25% heat inactivated human serum; type: functional
P388 = assay: Cytotoxicity against mouse P388 cells after 48 hrs by coulter counter method; type: functional; conditions: P388, 48 h, read-out: ED50 (the source's name)
Summary of the method: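 Murine lymphocytic leukemia P388 cells were preincubated for 24 h in Fisher medium with 10% horse serum, then incubated 48 h with serial dilutions in DMSO vehicle. Cells were counted on a Coulter particle counter, and ED50 was taken as the concentration giving 50% growth inhibition.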

Neisseria gonorrhoeae = assay: Antibacterial activity against Neisseria gonorrhoeae ATCC 49226 at 64 ug/mL by broth microdilution assay; type: functional, organism-based
Enterobacter cloacae = assay: Antibacterial activity against Enterobacter cloacae ATCC 13047 at 64 ug/mL by broth microdilution assay; type: functional, organism-based
[3] = system: Stenotrophomonas maltophilia; assay: Antibacterial activity against Stenotrophomonas maltophilia ATCC 13637 at 64 ug/mL by broth microdilution assay; type: functional, organism-based
Escherichia coli = assay: Antibacterial activity against Escherichia coli ATCC 25922 at 64 ug/mL by broth microdilution assay; type: functional, organism-based
Enterococcus faecalis = assay: Antibacterial activity against Enterococcus faecalis ATCC 29212 at 64 ug/mL by broth microdilution assay; type: functional, organism-based
Micrococcus luteus = assay: Antibacterial activity against Micrococcus luteus Presque Isle 456 at 64 ug/mL by broth microdilution assay; type: functional, organism-based
Staphylococcus aureus = assay: Antibacterial activity against Staphylococcus aureus ATCC 29213 at 64 ug/mL by broth microdilution assay; type: functional, organism-based
Cryptococcus neoformans = assay: Antifungal activity against Cryptococcus neoformans ATCC 90112 at 64 ug/mL by broth microdilution assay; type: functional, organism-based
Candida albicans = assay: Antifungal activity against Candida albicans ATCC 90028 at 64 ug/mL by broth microdilution assay; type: functional, organism-based
Streptococcus pyogenes [4] = assay: Antibacterial activity against Streptococcus pyogenes clinical isolate by broth microdilution assay; type: functional
Streptococcus pneumoniae [5] = assay: Antibacterial activity against multidrug-resistant Streptococcus pneumoniae ATCC 700673 by broth microdilution assay; type: functional
Streptococcus pneumoniae [6] = assay: Antibacterial activity against Streptococcus pneumoniae ATCC 6303 by broth microdilution assay; type: functional
Streptococcus pneumoniae [7] = assay: Antibacterial activity against penicillin-resistant Streptococcus pneumoniae clinical isolate by broth microdilution assay; type: functional

Work on CC[C@H](C)[C@H]1OC(=O)[C@H](C(C)C)NC(=O)[C@H](C)OC(=O)[C@@H](C(C)C)NC(=O)[C@@H]([C@@H](C)CC)OC(=O)[C@H](C(C)C)NC(=O)[C@H](C)OC(=O)[C@@H](C(C)C)NC(=O)[C@@H]([C@@H](C)CC)OC(=O)[C@H](C(C)C)NC(=O)[C@H](C)OC(=O)[C@@H](C(C)C)NC1=O [BACILLISTATIN 1] yielded a GI50 (DU-145) of 1.5 ng/mL (≈ 1.3 nM), a GI50 (KM-20L2) of 0.87 ng/mL (≈ 0.754 nM) and a GI50 (NCI-H460) of 2.3 ng/mL (≈ 1.99 nM). The GI50 (MCF7) was 0.61 ng/mL (≈ 0.529 nM), the GI50 (SF-268) was 0.45 ng/mL (≈ 0.39 nM) and the GI50 (BXPC-3) was 0.95 ng/mL (≈ 0.824 nM). The MIC (Streptococcus pyogenes [1]) was > 64 µg/mL, the MIC (Streptococcus pneumoniae [2]) was > 64 µg/mL and the EC50 (P388) was 0.023 µg/mL (≈ 19.9 nM). The Activity (Neisseria gonorrhoeae) was “inactive”, the Activity (Enterobacter cloacae) was “inactive” and the Activity [3] was “inactive”. The Activity (Escherichia coli) was “inactive”, the Activity (Enterococcus faecalis) was “inactive” and the Activity (Micrococcus luteus) was “inactive”. For the same compound, the Activity (Staphylococcus aureus) was “inactive”, the Activity (Cryptococcus neoformans) was “inactive” and the Activity (Candida albicans) was “inactive”. The MBC (Streptococcus pyogenes [4]) was > 32 µg/mL, the MIC (Streptococcus pyogenes [4]) was 2 µg/mL (≈ 1730 nM) and the MBC (Streptococcus pneumoniae [5]) was 1 µg/mL (≈ 867 nM). The MIC (Streptococcus pneumoniae [5]) was < 0.5 µg/mL, the MBC (Streptococcus pneumoniae [6]) was 4 µg/mL (≈ 3470 nM) and the MIC (Streptococcus pneumoniae [6]) was 2 µg/mL (≈ 1730 nM). It also gave an MBC (Streptococcus pneumoniae [7]) of 2 µg/mL (≈ 1730 nM) and an MIC (Streptococcus pneumoniae [7]) of 1 µg/mL (≈ 867 nM).

Work on CC(C)[C@@H]1NC(=O)[C@H](C)OC(=O)[C@@H](C(C)C)NC(=O)[C@@H](C(C)C)OC(=O)[C@H](C(C)C)NC(=O)[C@H](C)OC(=O)[C@@H](C(C)C)NC(=O)[C@@H](C(C)C)OC(=O)[C@H](C(C)C)NC(=O)[C@H](C)OC(=O)[C@@H](C(C)C)NC(=O)[C@@H](C(C)C)OC1=O [VALINOMYCIN] yielded a GI50 (DU-145) of 3.5 ng/mL (≈ 3.15 nM), a GI50 (KM-20L2) of 0.8 ng/mL (≈ 0.72 nM) and a GI50 (NCI-H460) of 2.5 ng/mL (≈ 2.25 nM). For the same compound, the GI50 (MCF7) was 1 ng/mL (≈ 0.9 nM), the GI50 (SF-268) was 2.7 ng/mL (≈ 2.43 nM) and the GI50 (BXPC-3) was 1.9 ng/mL (≈ 1.71 nM). It also gave an EC50 (P388) of 0.12 µg/mL (≈ 108 nM).

For CC[C@H](C)[C@H]1OC(=O)[C@H](C(C)C)NC(=O)[C@H](C)OC(=O)[C@@H](C(C)C)NC(=O)[C@@H]([C@@H](C)CC)OC(=O)[C@H](C(C)C)NC(=O)[C@H](C)OC(=O)[C@@H](C(C)C)NC(=O)[C@@H](CC(C)C)OC(=O)[C@H](C(C)C)NC(=O)[C@H](C)OC(=O)[C@@H](C(C)C)NC1=O, the GI50 (DU-145) was 0.86 ng/mL (≈ 0.746 nM), the GI50 (KM-20L2) was 0.26 ng/mL (≈ 0.225 nM) and the GI50 (NCI-H460) was 0.45 ng/mL (≈ 0.39 nM). For the same compound, the GI50 (MCF7) was 0.31 ng/mL (≈ 0.269 nM), the GI50 (SF-268) was 1.8 ng/mL (≈ 1.56 nM) and the GI50 (BXPC-3) was 0.34 ng/mL (≈ 0.295 nM). For the same compound, the MIC (Streptococcus pyogenes [1]) was > 64 µg/mL, the MIC (Streptococcus pneumoniae [2]) was > 64 µg/mL and the EC50 (P388) was 0.013 µg/mL (≈ 11.3 nM). For the same compound, the Activity (Neisseria gonorrhoeae) was “inactive”, the Activity (Enterobacter cloacae) was “inactive” and the Activity [3] was “inactive”. The Activity (Escherichia coli) was “inactive”, the Activity (Enterococcus faecalis) was “inactive” and the Activity (Micrococcus luteus) was “inactive”. The Activity (Staphylococcus aureus) was “inactive”, the Activity (Cryptococcus neoformans) was “inactive” and the Activity (Candida albicans) was “inactive”. For the same compound, the MBC (Streptococcus pyogenes [4]) was > 16 µg/mL, the MIC (Streptococcus pyogenes [4]) was 2 µg/mL (≈ 1730 nM) and the MBC (Streptococcus pneumoniae [5]) was < 0.5 µg/mL. The MIC (Streptococcus pneumoniae [5]) was < 0.5 µg/mL, the MBC (Streptococcus pneumoniae [6]) was 2 µg/mL (≈ 1730 nM) and the MIC (Streptococcus pneumoniae [6]) was 1 µg/mL (≈ 867 nM). For the same compound, the MBC (Streptococcus pneumoniae [7]) was 1 µg/mL (≈ 867 nM) and the MIC (Streptococcus pneumoniae [7]) was 1 µg/mL (≈ 867 nM).
